Shown are actives, neighbours in structure and some others; about 3.7% of the full set was active somewhere.
KCNK9 inh: KCNK9 potassium channel inhibitors, primary screen, HEK293 cells, thallium flux. Potassium channel subfamily K member 9 (Homo sapiens), Q9NPC2. FluxOR thallium flux fluorescence; active compounds read low. B-score at 10 µM. hit rate 1.2% among 310,000. AID 488922, 2010;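 active = ratio B-score over 3 SD below the library mean, with starting fluorescence within 5 SD of its mean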;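 note: negative B-score means less thallium flux so channel inhibition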
Kir21 inh: inhibitors of mouse Kir2.1 inward-rectifier potassium channel; B-score at 10 µM; Inward rectifier potassium channel 2 (Mus musculus), P35561; HEK293-Kir2.1, FluxOR thallium flux fluorescence; active compounds read low; hit rate 0.85% among 310,000;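 active = fluorescence ratio B-score at or below minus 3 SD of library scores, with starting-brightness B-score within 2 SD, cut at about -4.2 in these data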;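 note: channel flux triggered by added potassium and thallium sulfate stimulus; B-score of peak minus minimum fluorescence over baseline after thallium stimulus; more negative B-score means stronger Kir2.1 block with less thallium influx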
Target sequence (P35561 whole entry, looked up): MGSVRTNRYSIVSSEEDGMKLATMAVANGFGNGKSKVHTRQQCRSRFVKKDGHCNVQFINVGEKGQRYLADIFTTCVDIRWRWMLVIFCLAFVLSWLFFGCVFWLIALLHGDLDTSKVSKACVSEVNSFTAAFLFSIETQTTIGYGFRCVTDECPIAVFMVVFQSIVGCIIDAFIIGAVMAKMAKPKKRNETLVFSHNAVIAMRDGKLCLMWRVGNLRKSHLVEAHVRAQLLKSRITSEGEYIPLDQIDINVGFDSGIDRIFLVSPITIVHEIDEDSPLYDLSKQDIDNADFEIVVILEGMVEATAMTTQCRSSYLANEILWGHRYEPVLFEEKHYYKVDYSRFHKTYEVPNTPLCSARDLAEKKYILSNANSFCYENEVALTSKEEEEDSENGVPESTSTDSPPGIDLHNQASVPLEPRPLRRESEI
KCNQ1 act: potentiators or activators of KCNQ1 channel, primary screen, cell-based, thallium flux, high-throughput | hit rate 0.35% among 310,000 | CHO-K1 KCNQ1, thallium flux FluxOR fluorescence; active compounds read high | B-score at 10 µM | Potassium voltage-gated channel subfamily KQT member 1 (Homo sapiens), P51787 | AID 2648, 2010;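 active = fluorescence ratio B-score, a plate-corrected score, at least three library SD, with initial intensity B-score within 5 SD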
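Doses: Single concentration per compound, DMSO matched to controls | Test system: KCNQ1-transfected CHO-K1 cells | Timing: 90 min dye loading and 20 min compound exposure, both at room temperature | Measured by: Kinetic FluxOR thallium fluorescence, 10-s 1-Hz baseline, 110-s post-stimulus read | Medium: Assay buffer with matched DMSO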
KCNQ1 inh: inhibitors of human KCNQ1 channel, primary screen, cell-based, thallium flux, high-throughput; B-score at 10 µM; hit rate 1.3% among 310,000; CHO-K1 KCNQ1, FluxOR thallium flux fluorescence; active compounds read high;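 active = compounds whose thallium flux B-score, printed positive for inhibition, exceeds three library SD while starting fluorescence stays within three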;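 note: channel opened by potassium depolarization with thallium stimulus after 20 min compound exposure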
KCNK3 block: human KCNK3 channel inhibitors, primary screen, CHO cells, FluxOR thallium flux, B-score | Potassium channel subfamily K member 3 (Homo sapiens), O14649 | FluxOR fluorescence; active compounds read low | B-score at 10 µM | hit rate 0.84% among 340,000;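 active = B-score under library mean minus 4 SD, starting fluorescence ratio at most library mean plus 5 SD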;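 note: more negative B-score means stronger inhibition of thallium flux through KCNK3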
hERG rescue: hERG rescue from dofetilide block, primary screen, cell-based, CHO-hERG, FluxOR thallium flux, dofetilide IC70; AID 1511, 2009; hit rate 0.51% among 310,000; activation (rescue from dofetilide block), less the hit threshold, % at 10 µM; dofetilide IC70 present; Voltage-gated inwardly rectifying potassium channel KCNH2 (Homo sapiens), Q12809;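 active = activation above the mean of controls blocked by dofetilide plus 5 SD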;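 note: thallium influx through hERG after potassium depolarization seen as dye fluorescence rise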
A number is an active result; . = inactive; / = not tested or not shown.

SMILES | KCNK9 inh | Kir21 inh | KCNQ1 act | KCNQ1 inh | KCNK3 block | hERG rescue
COc1ccccc1Nc1nc(-c2ccccc2)nc2ccccc12 | -7.2 | . | . | . | . | .
Cc1cc(C)c(CN2CCN(C(=O)Cn3cnc(C(=O)Nc4ccc(C)c(C)c4)n3)CC2)c(C)c1 | / | / | / | / | . | /
O=S(=O)(c1ccc(Cl)cc1)N1CCC(O)(CN2CCN(Cc3ccccc3)CC2)CC1 | . | -5.39 | . | . | . | .
CC(C)(C)C(=O)NCCc1nc2ccccc2n1CC(=O)c1ccc(Cl)cc1 | . | . | . | . | . | .
Oc1ccccc1N1CCN(c2ccc3ccccc3n2)CC1 | . | . | . | . | . | .
Cc1c(-c2ccccc2)nc2ccccc2c1C(=O)OCC(=O)Nc1ncc(C(F)(F)F)cc1Cl | . | . | . | 9 | . | .
O=c1c(-c2ccccc2)nc(-c2ccccc2)cn1O | . | . | . | . | . | 4.9
COc1ccc(S(=O)(=O)Oc2ccccc2C(=S)N2CCOCC2)cc1 | . | . | . | . | . | .
O=C(NNC(=O)c1ccc(-c2ccc([N+](=O)[O-])cc2)o1)c1ccncc1 | / | / | / | / | . | /
CCOc1cccc(C(=O)Nc2ccc3oc(Cc4ccc(Cl)cc4)nc3c2)c1 | . | . | . | 6 | . | .
CC(OC(=O)c1ccccc1CCc1ccccc1)C(N)=O (stereo unspecified) | . | . | . | . | . | .
COc1ccc(C2c3ccc4ccccc4c3Oc3ncn(CCO)c(=N)c32)cc1 (stereo unspecified) | . | -5.21 | . | . | . | .
C#C[C@]1(O)CC[C@H]2[C@@H]3CCc4cc(O)ccc4[C@H]3CC[C@@]21C | . | . | 9 | . | . | .
CC(=O)OCC(=O)Nc1ccc(Br)c(C)c1 | . | . | . | . | . | .
CCC1=C(OC(=O)N(CC)CC)N2C(=O)OC(=NCC3CC3)[C@]2(Cc2ccccc2)[C@H]2C1=CC[C@H]1C(=O)N(CC(=O)OC)C(=O)[C@H]12 | -6.8 | . | . | . | / | .
OC(CNC1CCCC1)COc1ccccc1Br (stereo unspecified) | . | . | . | . | . | .
O=[N+]([O-])c1ccc(S(=O)(=O)c2ccccc2)nc1 | . | -8.1 | . | . | . | .
Cc1cc(C)nc(/N=C(\N)Nc2ccc(OCCC(C)C)cc2)n1 | . | . | . | . | . | .
Cc1c(C)n(Cc2ccccc2)c2ccc(C(=O)OCCCN(C)C)cc12 | . | -12 | . | . | . | .
CCOc1ccc(S(=O)(=O)N2CCCC(C(=O)Nc3ccccc3)C2)cc1 (stereo unspecified) | . | . | . | . | . | .
Cc1[nH]n(-c2ccc(F)cc2)c(=O)c1/C=N/c1sc2c(c1C#N)CCCC2 | . | . | 34 | . | . | 20
Cc1ccc(-n2ncc3c2CCCC3NC(=O)c2ccoc2)cc1C (stereo unspecified) | . | . | . | . | . | .
O=C(c1cc(COc2ccccc2)on1)N1CCCC(CN2CCOCC2)C1 (stereo unspecified) | . | . | . | . | . | .
Fc1ccc(CNC(=S)NC2CCCCCC2)cc1 | . | . | . | . | . | .
Cc1cc(C)c2nc(N3CCCC(C(=O)NCCCN4CCOCC4)C3)sc2c1 (stereo unspecified) | . | . | . | . | . | .
SMILES | KCNK9 inh | Kir21 inh | KCNQ1 act | KCNQ1 inh | KCNK3 block | hERG rescue
Cc1cccc2cc3c(N)c(C#N)sc3nc12 | . | . | . | . | . | .
O=C(O)Cn1cc(C(=O)c2cccs2)c2ccccc21 | . | . | . | . | . | .
CC1(C)Oc2ccc3ccc(=O)oc3c2/C(=C/O)C1=O | . | . | . | . | . | .
O=C(Nc1ccccc1)c1cccc(S(=O)(=O)NCc2ccco2)c1 | . | . | . | . | . | 7.3
OCC1(CCc2ccccc2)CCN(Cc2cc(Cl)ccc2O)CC1 | . | -4.8 | . | . | . | .
COc1ccc(-c2ccc3c(c2)C2CC3CCN2S(=O)(=O)c2ccccc2C)cc1 (stereo unspecified) | / | / | / | / | . | /
NC(=S)N=Nc1c(O)n(Cc2ccc(Br)cc2)c2ccccc12 | . | . | . | . | . | 15
CN(CC(=O)Nc1ccc(Cl)cc1)C(=O)CNC(=O)Cc1cccc2ccccc12 | / | / | / | / | . | /
COc1ccc(C)cc1S(=O)(=O)n1cnc2ccccc21 | . | . | . | . | . | .
Cc1nnc(SCc2nnc(-c3cccs3)o2)n1Cc1ccccc1 | . | . | . | . | . | .
O=C1Nc2ccccc2/C1=C/c1cnc(-c2ccccc2)[nH]1 | -6.62 | . | . | . | . | .
Clc1ccc(Cc2ccccc2)nn1 | . | . | . | . | . | 5.3
Cc1cccc(-c2cc3nc4c(c(NCc5ccco5)n3n2)CCCC4)c1 | -7.22 | . | . | . | . | .
COc1ccc(S(=O)(=O)Nc2cc(C)ccc2OC)cc1C | . | -6.96 | . | . | . | .
Cc1cc(C)nc(NC(=O)c2c(F)c(F)c(F)c(C(=O)Nc3cc(C)cc(C)n3)c2F)c1 | . | . | . | . | . | .
Cc1ccccc1-n1nc(C(=O)c2cccs2)cc(-c2nc3ccccc3[nH]2)c1=N | . | . | . | 6 | . | .
FC(F)(F)c1ccc(Nc2nnnc3ccccc23)cc1 | . | . | . | . | . | .
Cc1ccccc1NC(=S)N(CCc1c(C)[nH]c2ccc(F)cc12)Cc1ccncc1 | . | . | . | . | . | .
COc1ccc(-c2oc3ccc(-c4cc(OC)c(OC)c(OC)c4)cc3c2-c2ccc(OC)nc2)cc1 | . | . | . | . | . | .
CCOc1ccccc1NC(=O)CSc1nc2ccccc2nc1N1CCOCC1 | . | . | . | . | . | .
O=C(CCc1cccc(Cl)c1)N1CCCC(Nc2ccccc2)C1 (stereo unspecified) | . | -6.9 | . | . | . | .
CCCNC(=O)c1csc(Nc2cccc3ccccc23)n1 | -8.04 | . | . | . | . | .
O=P(COCCOCCOCP(=O)(c1ccccc1)c1ccccc1)(c1ccccc1)c1ccccc1 | . | . | . | . | . | .
C/C(=N\Nc1ccc(C)c(Cl)c1)c1cccnc1 | . | . | . | . | . | .
CC(OC(=O)/C=C/c1ccco1)C(=O)NC1CCCCC1C (stereo unspecified) | / | / | / | / | . | /
O=c1c(C(c2ccccc2)c2c(O)sc3ccccc3c2=O)c(O)sc2ccccc12 | -8.2 | . | . | . | . | .
Cc1cc(C)c(C)c(S(=O)(=O)NCc2ccco2)c1C | . | -7.7 | . | . | / | .
Cc1ccc2nccc(C(=O)N3CCCC(Nc4ccc(F)cc4)C3)c2c1 (stereo unspecified) | . | . | . | . | . | .
CCOc1ccc(NC(=O)CN(C)C(=O)Cc2c(C)nc3ccccc3c2C)cc1OCC | . | . | . | . | . | .

Assay outcomes (PubChem BioAssay)
